Activity calls are given as the source filed them. No cut-off for these calls is given here.
Tests used:
[1] = target: T1, Peroxisome proliferator-activated receptor gamma (Homo sapiens, UniProt P37231); assay: Transactivation of recombinant GST-tagged PPARgamma (unknown origin) expressed in Escherichia coli assessed as N-terminal biotin-labeled LCOR (39 to 63 residues) co-activator recruitment by TR-FRET assay
T1 sequence (P37231 whole entry): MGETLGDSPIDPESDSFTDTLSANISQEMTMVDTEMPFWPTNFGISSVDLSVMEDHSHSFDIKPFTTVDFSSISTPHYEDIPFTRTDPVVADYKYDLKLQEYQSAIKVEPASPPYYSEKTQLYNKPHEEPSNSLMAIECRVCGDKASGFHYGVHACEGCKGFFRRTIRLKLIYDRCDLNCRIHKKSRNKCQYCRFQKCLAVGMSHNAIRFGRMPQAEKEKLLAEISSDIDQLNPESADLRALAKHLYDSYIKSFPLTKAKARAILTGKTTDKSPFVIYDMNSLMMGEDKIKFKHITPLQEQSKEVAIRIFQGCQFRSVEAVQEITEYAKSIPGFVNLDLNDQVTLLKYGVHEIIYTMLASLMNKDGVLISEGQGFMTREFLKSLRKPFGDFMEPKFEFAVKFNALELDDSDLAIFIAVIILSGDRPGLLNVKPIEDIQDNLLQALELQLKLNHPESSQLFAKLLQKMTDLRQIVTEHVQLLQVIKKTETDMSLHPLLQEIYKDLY

Mus musculus [2] = assay: Hypolipidemic activity in C57BL/Ks mouse model of diabetic dyslipidemia assessed as decrease in plasma triglyceride level at 10 mg/kg, po qd administered via gavage for 10 days measured 4 hrs post last dose; format: functional, organism-based
How it was run: (§1)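 Homozygous male C57BL/Ks-db (db/db) mice were gavaged once daily at 10 or 30 mg/kg, for 5 or 10 days. Retro-orbital blood was drawn before treatment and 4 h after the last gavage. Glucose and triglycerides were measured in serum. Results are expressed as % variation on the final day versus the control group. Analysis was one-way ANOVA with Dunnett's test.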

Mus musculus [3] = assay: Antidiabetic activity in C57BL/Ks mouse model of diabetic dyslipidemia assessed as decrease in plasma glucose level at 30 mg/kg, po qd administered via gavage for 10 days measured 4 hrs post last dose; format: functional, organism-based; how it was run: as §1

Row | EC50 [1] | Compound | Activity (Mus musculus [2]) | Activity (Mus musculus [3])
1 | 727 nM | O=C(O)CCCc1cc2cc(Cl)ccc2n1S(=O)(=O)c1ccc2ncsc2c1 [LANIFIBRANOR] |  | 
2 |  | O=C(O)CCc1cc2cc(Cl)ccc2n1S(=O)(=O)c1ccccc1 | inactive | Active

Reference: ChEMBL document CHEMBL4020830, “Design, Synthesis, and Evaluation of a Novel Series of Indole Sulfonamide Peroxisome Proliferator Activated Receptor (PPAR) α/γ/δ Triple Activators: Discovery of Lanifibranor, a New Antifibrotic Clinical Candidate” (J Med Chem, 2018)
